Tests used:
Type in all cases: functional
[1] = test system: Candida albicans; test: Antimicrobial activity against Candida albicans SC5314 at planktonic cell density of 10^3 cells/ml after 24 hrs by XTT assay; details: SC5314, 24 h
How it was run: (§1)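 Planktonic yeast grown in YNB with 50 mM glucose at room temperature with shaking, subcultured to about 2 x 10^8 cells/ml, then washed and resuspended in MOPS-buffered RPMI 1640 with L-glutamine at the stated density. 100 µl of cells was mixed with 100 µl of a twofold drug series (prepared at 1,024 to 0.0313 µg/ml) and incubated for 24 h at 37°C. Read-out was XTT with 1 µM menadione at 37°C, absorbance at 490 nm.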

[2] = test system: Candida albicans; test: Antimicrobial activity against Candida albicans SC5314 at planktonic cell density of 10^8 cells/ml after 24 hrs by XTT assay; details: SC5314, 24 h; how it was run: as §1
[3] = test system: Candida albicans; test: Antimicrobial activity against Candida albicans SC5314 dissociated biofilms at cell density of 10^3 cells/ml after 24 hrs by XTT assay; details: SC5314, 24 h
How it was run: (§2)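 Polystyrene-well biofilms (48 h, 37°C) washed, then broken up in 100 µl RPMI by scraping and aspiration. Cells used undiluted (about 2 x 10^8 cells/ml equivalent) or adjusted by A600 against a hemacytometer-calibrated yeast standard curve. Drug exposure at 37°C for 48 h (caspofungin 24 h), then XTT/menadione read at 490 nm.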

[4] = test system: Candida albicans; test: Antimicrobial activity against Candida albicans SC5314 dissociated biofilms at cell density of 10^8 cells/ml after 24 hrs by XTT assay; details: SC5314, 24 h
How it was run: (§3)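 Biofilms grown from 1 x 10^6 cells/ml in RPMI on polystyrene 96-well plates, 48 h at 37°C in a moist chamber, then washed and scraped into 100 µl RPMI. Cells used undiluted (about 2 x 10^8 cells/ml equivalent) or diluted to a low density set against an A600 standard curve. A twofold drug series was added for 24 h at 37°C. Read-out was XTT/menadione at 490 nm.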

[5] = test system: Candida albicans; test: Antimicrobial activity against Candida albicans SC5314 intact biofilms after 24 hrs by XTT assay; details: SC5314, 24 h
How it was run: (§4)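 Intact biofilms formed from 1 x 10^6 cells/ml in RPMI in polystyrene microtiter wells, 48 h at 37°C in a moist chamber, then washed once and covered with 100 µl RPMI. A twofold drug series was added in the same well for 24 h at 37°C. Metabolic activity was read by XTT (0.5 g/liter, 1 µM menadione, up to 2 h) at 490 nm.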

[6] = test system: Candida albicans; test: Antimicrobial activity against Candida albicans GDH2346 at planktonic cell density of 10^3 cells/ml after 24 hrs by XTT assay; details: GDH2346, 24 h; how it was run: as §1
[7] = test system: Candida albicans; test: Antimicrobial activity against Candida albicans GDH2346 at planktonic cell density of 10^8 cells/ml after 24 hrs by XTT assay; details: GDH2346, 24 h; how it was run: as §1
[8] = test system: Candida albicans; test: Antimicrobial activity against Candida albicans GDH2346 dissociated biofilms at cell density of 10^3 cells/ml after 24 hrs by XTT assay; details: GDH2346, 24 h; how it was run: as §3
[9] = test system: Candida albicans; test: Antimicrobial activity against Candida albicans GDH2346 dissociated biofilms at cell density of 10^8 cells/ml after 24 hrs by XTT assay; details: GDH2346, 24 h; how it was run: as §3
[10] = test system: Candida albicans; test: Antimicrobial activity against Candida albicans GDH2346 intact biofilms after 24 hrs by XTT assay; details: GDH2346, 24 h; how it was run: as §4
[11] = test system: Candida albicans; test: Antimicrobial activity against Candida albicans FH1 at planktonic cell density of 10^3 cells/ml after 24 hrs by XTT assay; details: FH1, 24 h
How it was run: (§5)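 YNB-grown yeast (50 mM glucose, room temperature, shaken, to ~2 x 10^8 cells/ml) washed into MOPS-buffered RPMI 1640 with L-glutamine and set to the stated density. Exposed to twofold serial drug dilutions (1,024 to 0.0313 µg/ml) at 37°C, 48 h (caspofungin 24 h), with drug-free controls. Read-out: XTT (0.5 g/liter) plus 1 µM menadione, formazan at 490 nm.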

[12] = test system: Candida albicans; test: Antimicrobial activity against Candida albicans FH1 at planktonic cell density of 10^8 cells/ml after 24 hrs by XTT assay; details: FH1, 24 h; how it was run: as §1
[13] = test system: Candida albicans; test: Antimicrobial activity against Candida albicans FH1 dissociated biofilms at cell density of 10^3 cells/ml after 24 hrs by XTT assay; details: FH1, 24 h; how it was run: as §2
[14] = test system: Candida albicans; test: Antimicrobial activity against Candida albicans FH1 dissociated biofilms at cell density of 10^8 cells/ml after 24 hrs by XTT assay; details: FH1, 24 h; how it was run: as §3
[15] = test system: Candida albicans; test: Antimicrobial activity against Candida albicans FH1 intact biofilms after 24 hrs by XTT assay; details: FH1, 24 h; how it was run: as §4
[16] = test system: Candida albicans; test: Antimicrobial activity against fluconazole-resistant Candida albicans FH5 at planktonic cell density of 10^3 cells/ml after 24 hrs by XTT assay; details: FH5, 24 h; how it was run: as §5
[17] = test system: Candida albicans; test: Antimicrobial activity against fluconazole-resistant Candida albicans FH5 at planktonic cell density of 10^8 cells/ml after 24 hrs by XTT assay; details: FH5, 24 h; how it was run: as §5
[18] = test system: Candida albicans; test: Antimicrobial activity against fluconazole-resistant Candida albicans FH5 dissociated biofilms at cell density of 10^3 cells/ml after 24 hrs by XTT assay; details: FH5, 24 h; how it was run: as §2
[19] = test system: Candida albicans; test: Antimicrobial activity against fluconazole-resistant Candida albicans FH5 dissociated biofilms at cell density of 10^8 cells/ml after 24 hrs by XTT assay; details: FH5, 24 h; how it was run: as §2
[20] = test system: Candida albicans; test: Antimicrobial activity against fluconazole-resistant Candida albicans FH5 intact biofilms after 24 hrs by XTT assay; details: FH5, 24 h
How it was run: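 Biofilm seeded at 1 x 10^6 cells/ml in RPMI in polystyrene microtiter wells and grown 48 h at 37°C in a moist chamber. Washed once and drug added to the same well (twofold dilutions, 1,024 to 0.0313 µg/ml) for 48 h at 37°C (caspofungin 24 h). Read-out: XTT/menadione reduction at 490 nm.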

[21] = test system: Candida albicans; test: Antimicrobial activity against Cdr1, Cdr2 and Mdr1 deficient Candida albicans DSY1050 at planktonic cell density of 10^3 cells/ml after 24 hrs by XTT assay; details: DSY1050, 24 h; how it was run: as §1
[22] = test system: Candida albicans; test: Antimicrobial activity against Cdr1, Cdr2 and Mdr1 deficient Candida albicans DSY1050 at planktonic cell density of 10^8 cells/ml after 24 hrs by XTT assay; details: DSY1050, 24 h; how it was run: as §1
[23] = test system: Candida albicans; test: Antimicrobial activity against Cdr1, Cdr2 and Mdr1 deficient Candida albicans DSY1050 dissociated biofilms at cell density of 10^3 cells/ml after 24 hrs by XTT assay; details: DSY1050, 24 h; how it was run: as §3
[24] = test system: Candida albicans; test: Antimicrobial activity against Cdr1, Cdr2 and Mdr1 deficient Candida albicans DSY1050 dissociated biofilms at cell density of 10^8 cells/ml after 24 hrs by XTT assay; details: DSY1050, 24 h; how it was run: as §3
[25] = test system: Candida albicans; test: Antimicrobial activity against Cdr1, Cdr2 and Mdr1 deficient Candida albicans DSY1050 intact biofilms after 24 hrs by XTT assay; details: DSY1050, 24 h; how it was run: as §4
[26] = test system: Candida albicans; test: Antimicrobial activity against Chk1 deficient Candida albicans CHK21 at planktonic cell density of 10^3 cells/ml after 24 hrs by XTT assay; details: CHK21, 24 h; how it was run: as §5
[27] = test system: Candida albicans; test: Antimicrobial activity against Chk1 deficient Candida albicans CHK21 at planktonic cell density of 10^8 cells/ml after 24 hrs by XTT assay; details: CHK21, 24 h; how it was run: as §1
[28] = test system: Candida albicans; test: Antimicrobial activity against Chk1 deficient Candida albicans CHK21 dissociated biofilms at cell density of 10^3 cells/ml after 24 hrs by XTT assay; details: CHK21, 24 h; how it was run: as §2
[29] = test system: Candida albicans; test: Antimicrobial activity against Chk1 deficient Candida albicans CHK21 dissociated biofilms at cell density of 10^8 cells/ml after 24 hrs by XTT assay; details: CHK21, 24 h; how it was run: as §3
[30] = test system: Candida albicans; test: Antimicrobial activity against Chk1 deficient Candida albicans CHK21 intact biofilms after 24 hrs by XTT assay; details: CHK21, 24 h; how it was run: as §4

Measured: MIC80

CC[C@H](C)C[C@H](C)CCCCCCCCC(=O)N[C@H]1C[C@@H](O)[C@@H](NCCN)NC(=O)[C@@H]2[C@@H](O)CCN2C(=O)[C@H]([C@H](O)CCN)NC(=O)[C@H]([C@H](O)[C@@H](O)c2ccc(O)cc2)NC(=O)[C@@H]2C[C@@H](O)CN2C(=O)[C@H]([C@@H](C)O)NC1=O [CASPOFUNGIN]
0.125 µg/mL: [6]
0.25 µg/mL: [1] | [8] | [21] | [23]
0.5 µg/mL: [3] | [11] | [13] | [16] | [18] | [26] | [28]
> 32 µg/mL: all other assays above

Reference: ChEMBL document CHEMBL1157378, “Role for cell density in antifungal drug resistance in Candida albicans biofilms” (2007)
